# Reference: ChEMBL document CHEMBL4414558, “Dehydroabietylamine Ureas and Thioureas as Tyrosyl-DNA Phosphodiesterase 1 Inhibitors That Enhance the Antitumor Effect of Temozolomide on Glioblastoma Cells” (J Nat Prod, 2019)
# Legend:
# [1] = molecular target: Tyrosyl-DNA phosphodiesterase 1 (Homo sapiens, UniProt Q9NUW8); test: Inhibition of recombinant TDP1 (unknown origin) using 5'-(5,6 FAM-aac gtc agg gtc ttc c-BHQ1)-3' as substrate measured every 55 secs for 8 mins by fluorescence based assay
# How it was run: (§1)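 Purified TDP1, either wild-type or the H493R mutant, tested against the fluorogenic substrate. The IC50 is the compound concentration that cuts enzyme activity by 50%.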
# [2] = molecular target: Poly [ADP-ribose] polymerase 1 (Homo sapiens) (UniProt P09874); test: Inhibition of PARP1 (unknown origin) assessed as residual activity at 100 uM relative to control
# [3] = molecular target: Poly [ADP-ribose] polymerase 2 (Homo sapiens) (UniProt Q9UGN5); test: Inhibition of PARP2 (unknown origin) assessed as residual activity at 100 uM relative to control
# [4] = molecular target: Tyrosyl-DNA phosphodiesterase 1 (Homo sapiens, UniProt Q9NUW8, H493R); test: Inhibition of recombinant TDP1 H493R mutant (unknown origin) using 5'-(5,6 FAM-aac gtc agg gtc ttc c-BHQ1)-3' as substrate measured every 55 secs for 8 mins by fluorescence based assay; how it was run: as §1
# [5] = system: U-937; test: Cytotoxicity activity against human U937 cells assessed as reduction in cell viability incubated for 72 hrs by MTT assay; assay type: cell-based; settings: U-937, 72 h
# [6] = system: U-87 MG; test: Cytotoxicity activity against human U87MG cells assessed as reduction in cell viability incubated for 72 hrs by MTT assay; assay type: cell-based, U-87MG ATCC
# [7] = Cytotoxicity activity against human MDA-MB cells assessed as reduction in cell viability incubated for 72 hrs by MTT assay; assay type: cell-based
# [8] = Cytotoxicity activity against human SK-MEL-8 cells assessed as reduction in cell viability incubated for 72 hrs by MTT assay; assay type: cell-based
# [9] = system: A549; test: Cytotoxicity activity against human A549 cells assessed as reduction in cell viability incubated for 72 hrs by MTT assay; assay type: cell-based; settings: A549, 72 h
# [10] = system: WI-38; test: Cytotoxicity activity against human WI38 cells assessed as reduction in cell viability incubated for 72 hrs by MTT assay; assay type: cell-based; settings: WI-38, 72 h
# [11] = system: MCF7; test: Cytotoxicity activity against human MCF7 cells assessed as reduction in cell viability incubated for 72 hrs by MTT assay; assay type: cell-based; settings: MCF7, 72 h
# [12] = system: T98G; test: Cytotoxicity activity against human T98G cells assessed as reduction in cell viability incubated for 72 hrs by MTT assay; assay type: cell-based
# [13] = system: SNB-19; test: Cytotoxicity activity against human SNB19 cells assessed as reduction in cell viability incubated for 72 hrs by MTT assay; assay type: cell-based; settings: SNB-19, 72 h
# [14] = system: U-87 MG; test: Potentiation of TMZ-induced cytotoxicity against human U87MG cells assessed as cell viability at 100 uM incubated for 72 hrs in presence of 2000 uM TMZ by MTT assay (reference value: 100%); assay type: functional, U-87MG ATCC
# [15] = system: U-87 MG; test: Potentiation of TMZ-induced cytotoxicity against human U87MG cells assessed as cell viability at 100 uM incubated for 72 hrs in presence of 2500 uM TMZ by MTT assay (reference value: 100%); assay type: functional, U-87MG ATCC
# [16] = system: SNB-19; test: Potentiation of TMZ-induced cytotoxicity against human SNB19 cells assessed as cell viability at 100 uM incubated for 72 hrs in presence of 1250 uM TMZ by MTT assay (Rvb =100%); assay type: functional
# [17] = system: SNB-19; test: Potentiation of TMZ-induced cytotoxicity against human SNB19 cells assessed as cell viability at 75 uM incubated for 72 hrs in presence of 2000 uM TMZ by MTT assay (Rvb =100%); assay type: functional
# [18] = system: U-87 MG; test: Potentiation of TMZ-induced cytotoxicity against human U87MG cells assessed as reduction in cell viability at 100 uM incubated for 72 hrs in presence of 2500 uM TMZ by MTT assay relative to TMZ alone; assay type: functional, U-87MG ATCC
# [19] = system: SNB-19; test: Potentiation of TMZ-induced cytotoxicity against human SNB19 cells assessed as reduction in cell viability at 75 uM incubated for 72 hrs in presence of 2000 uM TMZ by MTT assay relative to TMZ alone; assay type: functional
# [20] = system: U-87 MG; test: Potentiation of TMZ-induced cytotoxicity against human U87MG cells assessed as combination index at 100 uM incubated for 72 hrs in presence of 2000 uM TMZ by MTT assay; assay type: functional, U-87MG ATCC
# [21] = system: U-87 MG; test: Potentiation of TMZ-induced cytotoxicity against human U87MG cells assessed as combination index at 100 uM incubated for 72 hrs in presence of 2500 uM TMZ by MTT assay; assay type: functional, U-87MG ATCC
# [22] = system: SNB-19; test: Potentiation of TMZ-induced cytotoxicity against human SNB19 cells assessed as combination index at 100 uM incubated for 72 hrs in presence of 1250 uM TMZ by MTT assay; assay type: functional
# [23] = system: SNB-19; test: Potentiation of TMZ-induced cytotoxicity against human SNB19 cells assessed as combination index at 75 uM incubated for 72 hrs in presence of 2000 uM TMZ by MTT assay; assay type: functional
# Poly [ADP-ribose] polymerase 2 (Homo sapiens), sequence (Q9UGN5 whole entry): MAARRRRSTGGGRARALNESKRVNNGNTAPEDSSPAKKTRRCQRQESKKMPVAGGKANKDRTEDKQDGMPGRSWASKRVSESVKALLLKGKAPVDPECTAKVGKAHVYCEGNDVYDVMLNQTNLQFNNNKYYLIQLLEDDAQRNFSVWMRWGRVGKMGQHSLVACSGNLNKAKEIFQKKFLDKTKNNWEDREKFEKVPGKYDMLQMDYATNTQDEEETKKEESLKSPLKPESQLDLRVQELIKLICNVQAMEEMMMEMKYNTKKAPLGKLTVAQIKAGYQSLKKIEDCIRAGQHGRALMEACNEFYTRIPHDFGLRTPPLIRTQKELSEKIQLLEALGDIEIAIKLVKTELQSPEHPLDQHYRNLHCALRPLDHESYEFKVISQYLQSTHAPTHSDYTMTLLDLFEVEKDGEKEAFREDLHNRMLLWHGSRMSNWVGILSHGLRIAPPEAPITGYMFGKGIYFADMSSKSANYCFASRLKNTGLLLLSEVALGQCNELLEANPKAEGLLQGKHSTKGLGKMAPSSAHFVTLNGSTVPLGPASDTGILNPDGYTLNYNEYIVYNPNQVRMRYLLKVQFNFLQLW
# Poly [ADP-ribose] polymerase 1 (Homo sapiens), sequence (P09874 whole entry): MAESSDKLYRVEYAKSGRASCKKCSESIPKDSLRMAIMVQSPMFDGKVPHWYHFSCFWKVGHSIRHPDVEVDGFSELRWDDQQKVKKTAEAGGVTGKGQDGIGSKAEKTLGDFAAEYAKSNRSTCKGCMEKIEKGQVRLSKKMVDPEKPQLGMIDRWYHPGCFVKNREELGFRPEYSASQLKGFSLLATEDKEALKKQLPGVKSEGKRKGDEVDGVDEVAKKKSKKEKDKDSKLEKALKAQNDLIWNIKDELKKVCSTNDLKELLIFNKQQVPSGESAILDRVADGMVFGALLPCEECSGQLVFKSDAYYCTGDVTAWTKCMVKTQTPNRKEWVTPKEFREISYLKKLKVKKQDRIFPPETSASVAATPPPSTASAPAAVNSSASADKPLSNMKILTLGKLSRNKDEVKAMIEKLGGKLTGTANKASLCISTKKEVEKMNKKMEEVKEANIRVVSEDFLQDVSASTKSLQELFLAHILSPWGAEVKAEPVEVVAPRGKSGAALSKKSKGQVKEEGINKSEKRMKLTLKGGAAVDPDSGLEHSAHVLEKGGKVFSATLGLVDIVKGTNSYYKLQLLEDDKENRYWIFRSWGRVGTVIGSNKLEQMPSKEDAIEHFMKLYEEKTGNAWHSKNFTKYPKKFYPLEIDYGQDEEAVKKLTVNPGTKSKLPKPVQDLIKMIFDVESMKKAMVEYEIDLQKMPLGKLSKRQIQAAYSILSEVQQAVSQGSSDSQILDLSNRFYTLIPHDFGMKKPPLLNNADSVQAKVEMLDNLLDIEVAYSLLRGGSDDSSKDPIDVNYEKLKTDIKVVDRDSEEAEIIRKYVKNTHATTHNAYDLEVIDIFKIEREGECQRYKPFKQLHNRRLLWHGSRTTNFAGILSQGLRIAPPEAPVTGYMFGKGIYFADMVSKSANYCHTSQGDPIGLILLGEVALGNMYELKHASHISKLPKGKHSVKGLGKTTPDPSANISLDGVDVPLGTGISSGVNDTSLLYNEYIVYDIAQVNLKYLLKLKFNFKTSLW
# Tyrosyl-DNA phosphodiesterase 1 (Homo sapiens, UniProt Q9NUW8), sequence (Q9NUW8 whole entry): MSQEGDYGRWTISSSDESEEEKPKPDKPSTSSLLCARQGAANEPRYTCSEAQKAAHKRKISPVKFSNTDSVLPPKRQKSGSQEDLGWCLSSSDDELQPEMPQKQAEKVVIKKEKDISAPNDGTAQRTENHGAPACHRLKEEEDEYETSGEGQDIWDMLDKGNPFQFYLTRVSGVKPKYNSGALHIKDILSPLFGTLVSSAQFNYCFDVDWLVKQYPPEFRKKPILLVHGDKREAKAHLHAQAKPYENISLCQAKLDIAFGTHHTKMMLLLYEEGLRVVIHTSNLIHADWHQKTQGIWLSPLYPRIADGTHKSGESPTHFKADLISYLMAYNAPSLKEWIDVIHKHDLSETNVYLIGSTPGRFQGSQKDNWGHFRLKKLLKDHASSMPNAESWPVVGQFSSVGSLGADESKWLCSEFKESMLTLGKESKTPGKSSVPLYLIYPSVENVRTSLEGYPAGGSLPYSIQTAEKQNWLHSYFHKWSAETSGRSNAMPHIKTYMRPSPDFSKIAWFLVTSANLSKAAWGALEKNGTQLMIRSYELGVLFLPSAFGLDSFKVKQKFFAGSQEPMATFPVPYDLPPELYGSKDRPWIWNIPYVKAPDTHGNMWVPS
# Tyrosyl-DNA phosphodiesterase 1 (Homo sapiens, UniProt Q9NUW8, H493R), sequence (Q9NUW8 whole entry H493R): as the sequence (Q9NUW8 whole entry) above, with H493R counted along it
SMILES,IC50 [1] [µM],Activity [2] [%],Activity [3] [%],IC50 [4] [µM],IC50 [5] [µM],IC50 [6] [µM],IC50 [7] [µM],IC50 [8] [µM],IC50 [9] [µM],IC50 [10] [µM],IC50 [11] [µM],IC50 [12] [µM],IC50 [13] [µM],also measured
CC(C)c1ccc2c(c1)CC[C@H]1[C@](C)(CNC(=O)NCC3(C)CC(NC(=O)NC[C@]4(C)CCC[C@]5(C)c6ccc(C(C)C)cc6CC[C@@H]45)CC(C)(C)C3)CCC[C@]21C (some centres not stated),0.09,92,94,5.4,> 100,> 100,> 100,> 100,> 100,> 100,> 100,> 100,> 100,Activity [14]: 109.2%; Activity [15]: 90.9%; Activity [16]: 97.3%; Activity [17]: 89%; fold change (FC) [18]: 1.1; fold change (FC) [19]: 1.1; CI [20]: 1.7; CI [21]: 0.77; CI [22]: 0.97; CI [23]: 0.34
CC(C)c1ccc2c(c1)CC[C@H]1[C@](C)(CNC(=O)Nc3ccc(Cl)cc3)CCC[C@]21C,0.28,93,93,34.1,15,> 100,> 100,> 100,> 100,> 100,52,21.2,< 10,–
CCNC(=S)NC[C@]1(C)CCC[C@]2(C)c3ccc(C(C)C)cc3CC[C@@H]12,2.3,100,116,> 50,18.7,> 100,> 100,> 100,> 100,–,–,> 100,< 10,–
CCNC(=O)NC[C@]1(C)CCC[C@]2(C)c3ccc(C(C)C)cc3CC[C@@H]12,3.7,100,116,> 50,34.8,> 100,> 100,> 100,> 100,–,–,> 100,< 10,–
CC(C)c1ccc2c(c1)CC[C@H]1[C@](C)(CNC(=O)NCCCCCCNC(=O)NC[C@]3(C)CCC[C@]4(C)c5ccc(C(C)C)cc5CC[C@@H]34)CCC[C@]21C,0.19,99,142,9.3,> 100,> 100,> 100,> 100,> 100,> 100,> 100,> 100,> 100,Activity [14]: 109.8%; Activity [15]: 59.3%; Activity [16]: 88.9%; Activity [17]: 70.3%; fold change (FC) [18]: 1.7; fold change (FC) [19]: 1.4; CI [20]: 1.79; CI [21]: 0.43; CI [22]: 0.92; CI [23]: 0.15
CNC(=S)NC[C@]1(C)CCC[C@]2(C)c3ccc(C(C)C)cc3CC[C@@H]12,1.49,110,114,> 50,16.8,> 100,> 100,> 100,19.7,–,–,73.3,< 10,–
C=CCNC(=S)NC[C@]1(C)CCC[C@]2(C)c3ccc(C(C)C)cc3CC[C@@H]12,0.57,104,98,> 50,22.2,> 100,> 100,> 100,100,50,10,> 100,< 10,–
CC(C)c1ccc2c(c1)CC[C@H]1[C@](C)(CNC(=O)NC3CCCCC3)CCC[C@]21C,0.5,96,99,39.2,> 100,> 100,> 100,> 100,> 100,52,> 100,> 100,< 10,–
CC(C)c1ccc2c(c1)CC[C@H]1[C@](C)(CNC(=S)Nc3ccccc3)CCC[C@]21C,0.71,98,116,19.9,> 100,> 100,> 100,> 100,> 100,70,26,–,–,–
CC(C)c1ccc2c(c1)CC[C@H]1[C@](C)(CNC(=O)Nc3ccccc3)CCC[C@]21C,0.95,106,129,24.1,> 100,> 100,> 100,> 100,> 100,> 100,> 100,> 100,17,–
